Results: ChEMBL document CHEMBL4425098, “Thiolactomycin-Based Inhibitors of Bacterial β-Ketoacyl-ACP Synthases with in Vivo Activity” (J Med Chem, 2016)

Assay: Binding affinity to Mycobacterium tuberculosis FabB C171Q mutant expressed in Mycobacterium smegmatis MC2 155 by intrinsic tryptophan fluorescence quenching-based fluorimetric method
In short: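 Kd by quenching of intrinsic tryptophan fluorescence (excitation 280 nm, emission 337 nm). Inhibitor stocks in DMSO or buffer were titrated into 1 μM His-tag-purified enzyme in 50 mM Tris-HCl, 150 mM NaCl, 1 mM DTT, pH 8.5. mtFabB was expressed in M. smegmatis MC²155; saFabF was expressed in E. coli BL21(DE3) pLysS.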

SMILES	Ki [µM]
C=C/C(C)=C/[C@@]1(C)SC(=O)C=C1OCC(=O)NCCNC(=O)OC(C)(C)C	> 200
C=C/C(C)=C/[C@@]1(C)SC(=O)C=C1OCC(=O)NCCN=[N+]=[N-]	> 200
C=C/C(C)=C/[C@@]1(C)SC(=O)C(C)=C1O [THIOLACTOMYCIN]	175
